CHRM5 agonist = CHRM5 agonism in calcium assay; activation, % at 3 µM; CHO-K1 hM5 cells, Fluo-8 calcium fluorescence; 0% DMSO wells, 100% maximal acetylcholine response; P08912; AID 624037; 0.19% of 360,000 active;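 active means activation above the run's mean over test compounds plus 3 SD, cut at about 23% in these data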;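 further: signal is peak over basal fluorescence ratio across the kinetic read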
Target sequence (P08912 whole entry, looked up): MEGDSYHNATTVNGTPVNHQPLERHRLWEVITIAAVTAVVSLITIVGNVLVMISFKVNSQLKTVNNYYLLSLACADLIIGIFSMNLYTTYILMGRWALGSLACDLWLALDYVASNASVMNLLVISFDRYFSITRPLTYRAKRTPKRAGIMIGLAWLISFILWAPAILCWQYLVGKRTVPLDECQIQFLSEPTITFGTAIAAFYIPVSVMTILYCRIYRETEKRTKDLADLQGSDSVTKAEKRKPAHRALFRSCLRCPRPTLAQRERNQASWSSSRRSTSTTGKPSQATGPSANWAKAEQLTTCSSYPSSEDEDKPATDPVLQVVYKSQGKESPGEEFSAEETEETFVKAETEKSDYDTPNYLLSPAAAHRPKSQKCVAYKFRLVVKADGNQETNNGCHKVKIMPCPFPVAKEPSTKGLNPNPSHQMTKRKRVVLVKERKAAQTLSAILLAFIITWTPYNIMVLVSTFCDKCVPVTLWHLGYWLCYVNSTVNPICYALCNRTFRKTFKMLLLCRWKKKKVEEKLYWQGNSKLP
M4 antag = CHRM4 antagonism in calcium assay. 0.73% of 360,000 active. inhibition, % at 3 µM. CHO-hM4 cells, ACh EC80, Fluo-8 calcium fluorescence. AID 624125;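 active means inhibition above its plate's cutoff, the mean inhibition of sample wells plus 3 SD, cut at about 27% in these data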;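 further: 0% = acetylcholine EC80 with DMSO and 100% = DMSO without agonist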
M4 PAM = positive allosteric modulators of human muscarinic M4 receptor | activation, % at 3 µM | 0.4% of 360,000 active | AID 624126 | CHO-K1 hM4/Gqi5, Fluo-8 calcium fluorescence, ACh EC20; 0% = ACh EC20, 100% = maximal ACh;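 active means activation above its plate's cutoff, the mean activation of sample wells plus 3 SD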
M5 antag = blocks acetylcholine activation of human M5 receptor. P08912. CHO-hM5 cells, Fluo-8 calcium fluorescence, ACh EC80. inhibition, % at 3 µM. 0.59% of 360,000 active. AID 624040;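 active means inhibition above a per-plate cutoff, the mean of that plate's test compounds plus 3 SD, cut at about 27% in these data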;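 further: 0% = acetylcholine EC80 with DMSO and 100% = DMSO without agonist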
CHRM4 agonist = agonists of human muscarinic M4 receptor (CHRM4); CHO-K1 hM4/Gqi5, Fluo-8 calcium fluorescence; vehicle 0%, full acetylcholine response 100%; 0.14% of 360,000 active; AID 624127; activation, % at 3 µM; P08173;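 active means activation above the run mean over all test wells plus 3 SD, cut at about 32% in these data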;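 further: peak over basal fluorescence ratio per well then scaled between controls; 0% = DMSO wells and 100% = acetylcholine at EC100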
M5 PAM = positive allosteric modulators of human muscarinic M5 receptor | P08912 | CHO-K1 hM5, Fluo-8 calcium, ACh EC20 PAM; 0% = ACh EC20, 100% = ACh EC100 | activation, % at 3 µM | 0.3% of 360,000 active;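 active means activation above the run cutoff, the mean activation of all test compounds plus 3 SD, cut at about 18% in these data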
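Assay system: CHO-K1 hM5 cells. Also added: acetylcholine at EC20 concentration, added after compound. Dosing: 3 µM, single dose. Times: compound preincubation 140 s before EC20 acetylcholine addition. Signal: Fluo-8 calcium fluorescence. Measure: % activation relative to EC20 and EC100 ACh responses. Repeats: singlicate, one well per test compound.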
Starred values were filed as active, the others as inactive. Rows were chosen to be rich in hits. Some 1.8% of all compounds tested hit in one or more screens of this group.

SMILES	CHRM5 agonist	M4 antag	M4 PAM	M5 antag	CHRM4 agonist	M5 PAM
CC(=O)Oc1cccc(C(=O)Nc2ccccc2C(=O)N2CCCC2)c1	5	4	-1	0	1	2
CCOc1ccc(N2C(=O)C3C4C=CC([C@H]5CC45)[C@@H]3C2=O)cc1 (some centres undefined)	-7	-3	8	4	-1	0
O=C(CCCSc1ccc(Cl)cc1)Nc1cc(S(=O)(=O)N2CCOCC2)ccc1O	6	11	-6	16	11	-17
CN1CCN(C(c2ccccc2)c2ccccc2)CC1	-1	57*	-18	83*	2	-19
CN(Cc1ccc(F)cc1)S(=O)(=O)c1ccc2[nH]c(=O)[nH]c2c1	0	-3	7	1	1	-4
CCC(C)NC(=O)C1c2ccccc2C(=O)N1Cc1ccc(OC)cc1OC (centres undefined)	2	-3	1	-9	1	3
CN(NC(=O)C(=O)NCc1ccco1)C(=O)Nc1ccc(Cl)cc1	11	8	4	37*	18	-20
CCN(CCCNC(=O)C1CCN(S(=O)(=O)c2cnc[nH]2)CC1)c1cccc(C)c1	4	-9	4	0	0	42*
CC(C)NC(=O)C1(C)CN(S(C)(=O)=O)CC(=O)N1Cc1cccs1 (centres undefined)	2	-3	25*	-11	2	10
CN1CCN2c3ccccc3Cc3ccccc3C2C1 (centres undefined)	-2	17	-16	45*	0	-19
Cc1ccc(S(=O)(=O)NCCC(=O)NC2CCCCCC2)cc1	0	-4	15	7	1	0
COc1ccc(S(=O)(=O)NC(=O)C2(C)CCN2C(=O)c2cccc(F)c2)cc1 (centres undefined)	1	5	0	20	1	-7
COc1ccccc1CCn1cc(C#N)c(=O)[nH]c1=O	-3	100*	-16	6	-2	0
O=C(Nc1ccc(N2CCN(c3ncccc3C(F)(F)F)CC2)nc1)c1cccs1	-10	27*	-51	19	18	-32
O=C(NCc1ccc2c(c1)OCO2)c1nc(S(=O)(=O)Cc2ccccc2F)ncc1Cl	-4	38*	-10	16	9	-3
CC(C)c1ccc(NC(=O)C2CC(=O)N(C3CCCC3)C2)cc1 (centres undefined)	-3	-19	18*	6	4	-3
COc1ccc([C@H]2C[C@@H](n3cc(COC(=O)c4ccccc4)nn3)[C@H](O)CN2Cc2cccs2)cc1	0	-26	1	-8	0	2
COc1ccc2cc(C(=O)N3CCCC(Nc4ccc(F)cc4)C3)n(C)c2c1 (centres undefined)	0	-1	3	-2	5	-4
CCOCCc1nnc(NC(=O)Cc2ccccc2)s1	3	0	12	-5	-1	5
O=C(CC(=O)c1ccccc1)Nc1cccnc1Cl	-1	-5	-2	8	3	-8
COc1ccc(C2C(C(=O)N3CCN(c4ccccc4)CC3)c3ccccc3C(=O)N2C)cc1 (centres undefined)	4	-2	-8	6	6	-10
CC(=O)Nc1cccc(-c2ccnc3c2CC(C)(C(=O)Nc2ccc(C(C)C)cc2)O3)c1 (centres undefined)	0	3	-3	2	2	-4
CC(Sc1nnc(C2CC2)n1Cc1ccccc1)C(=O)N1CCNC1=O (centres undefined)	0	-3	3	-4	1	5
O=C(NCc1ccccn1)c1cc(Cl)ccc1OCc1ccccc1	-1	-4	-7	-1	9	-4
O=C1NCC(COCC2CC=CCC2)O1 (centres undefined)	2	17	28*	-1	2	4
SMILES	CHRM5 agonist	M4 antag	M4 PAM	M5 antag	CHRM4 agonist	M5 PAM
Fc1ccc(-n2nnnc2-c2cnc(-c3cccs3)nc2C(F)(F)F)cc1	2	48*	-20	47*	14	-23
Cc1nn(C2CC(O)C(O)C(CO)O2)c(=O)[nH]c1=O (centres undefined)	4	-7	3	-3	0	0
O=C(c1ccc(C#CC2(O)CCCCC2)cc1)N1CCN(Cc2ccccc2)CC1	-1	3	-4	-4	7	-4
CCN(CC)S(=O)(=O)c1cccc(C(=O)NCC2CCCCC2)c1	1	2	3	3	8	-3
COc1ccc(/C=C2\CN(Cc3ccccc3)C/C(=C\c3ccc(OC)c(O)c3)C2=O)cc1O	2	24	-18	27*	24	-11
Cc1c(C(=O)Nc2ccc3c(c2)OCCO3)sc2nc(-c3ccccc3)cn12	6	34*	-11	28*	30	-25
CC(O)CN1C(=O)C(CC(=O)Nc2ccc(Cl)cc2)SC1=Nc1ccccc1 (centres undefined)	-2	6	-2	10	12	-6
Cc1ccc(NC(=O)CSCc2nc3c(nnn3Cc3ccc(F)cc3)c(=O)[nH]2)c(C)c1	6	-8	9	-14	2	21*
Cc1ccc(-n2c(-c3ccc(Br)cc3)c[n+]3c2CCc2ccc4cccnc4c2-3)cc1	-8	41*	-31	36*	4	-20
CO[C@H]1CN(C)C(=O)c2ccc(NS(=O)(=O)c3ccccc3F)cc2OC[C@H](C)NC[C@@H]1C	-1	-3	7	5	0	0
CC(=O)Nc1cccc(-c2ccnc3c2CC(C)(C(=O)NCc2cccs2)O3)c1 (centres undefined)	4	-6	3	1	5	-3
O=C(c1cccnc1)N1CCN(c2ccc(Cl)cc2)CC1	-1	-7	30*	-8	5	8
CN(CC(=O)Nc1cccc(F)c1)C(=O)CN1C(=O)C2CCCCC2C1=O (centres undefined)	3	-1	0	11	2	-3
O=C(CNC(=O)c1ccco1)OCc1cccc(Cl)c1	-3	0	0	-2	1	4
CC(=O)/C(C[N+]1(C)CCCCC1)=N\O	-8	34*	-17	43*	1	-23
CCN(CC(=O)Nc1c(F)cccc1F)C(=O)c1ccc2c(c1)OCCO2	1	-21	37*	1	2	2
Cc1sc2ncnc(N3CCC(C(=O)Nc4ccc(C#N)cc4)CC3)c2c1C	3	1	24*	0	3	1
Cc1c(C(=O)NCCC2=CCCCC2)oc2ccc(S(=O)(=O)N3CCOCC3)cc12	3	14	-14	28*	16	-23
COc1cc(C(=O)Nc2cccc(NC(=O)c3ccccc3)c2)cc(OC)c1OC	-7	-3	-11	30*	14	-25

Source: PubChem BioAssay
